# Measured values as given in ChEMBL document CHEMBL1132437, “Synthesis and antimicrobial activity of 4H-4-oxoquinolizine derivatives: consequences of structural modification at the C-8 position” (1999).
# Assays:
# Type in all cases: functional
# [1] = test system: Staphylococcus aureus; assay: In vitro antibacterial activity against gram-positive Staphylococcus aureus NCTC 10649M
# How it was run: (§1)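 Agar dilution MIC determination following the National Committee for Clinical Laboratory Standards recommendations.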
# [2] = test system: Enterococcus faecium; assay: In vitro antibacterial activity against gram-positive Enterococcus faecium ATCC 8043; how it was run: as §1
# [3] = test system: Staphylococcus aureus; assay: In vitro antibacterial activity against gram-positive Staphylococcus aureus 1775; how it was run: as §1
# [4] = test system: Escherichia coli; assay: In vitro antibacterial activity against gram negative Escherichia coli KNK 437; how it was run: as §1
# [5] = test system: Burkholderia cepacia; assay: In vitro antibacterial activity against gram negative Pseudomonas cepacia 2961; how it was run: as §1
# [6] = test system: Streptococcus pyogenes; assay: In vitro antibacterial activity against gram positive Streptococcus pyogenes 930; how it was run: as §1
# [7] = test system: Pseudomonas aeruginosa; assay: In vitro antibacterial activity against Gram-negative Pseudomonas aeruginosa 5007; how it was run: as §1
# [8] = test system: Pseudomonas aeruginosa; assay: In vitro antibacterial activity against gram negative P. aeruginosa DPHP 5263; how it was run: as §1
# [9] = Staphylococcus aureus, NCTC 10649, read-out: MIC
# [10] = Enterococcus faecium, ATCC 8043, read-out: MIC
# [11] = Staphylococcus aureus, read-out: MIC
# [12] = Escherichia coli, read-out: MIC
# [13] = Burkholderia cepacia, read-out: MIC
# [14] = Streptococcus pyogenes, read-out: MIC
# [15] = Pseudomonas aeruginosa, read-out: MIC
# [16] = Pseudomonas aeruginosa, DPHP 5263, read-out: MIC
Compound,"MIC [1, 9] [µg/mL]","MIC [2, 10] [µg/mL]","MIC [3, 11] [µg/mL]","MIC [4, 12] [µg/mL]","MIC [5, 13] [µg/mL]","MIC [6, 14] [µg/mL]","MIC [7, 15] [µg/mL]","MIC [8, 16] [µg/mL]",MIC [1] [µg/mL],MIC [2] [µg/mL],MIC [3] [µg/mL],MIC [6] [µg/mL],MIC [4] [µg/mL],MIC [5] [µg/mL],MIC [7] [µg/mL],MIC [8] [µg/mL]
Cc1c(N2CCC(CN)C2)c(F)cn2c(=O)c(C(=O)O)cc(C3CC3)c12 (stereo unspecified),0.002,0.01,0.39,0.05,0.39,,,,,,,,,,,
Cc1c(N2C[C@@H]3CCCN[C@@H]3C2)c(F)cn2c(=O)c(C(=O)O)cc(C3CC3)c12,0.02,0.1,0.78,0.1,1.56,0.05,0.39,,,,,,,,,
Cc1c(N2CC[C@@H]3CNC[C@@H]32)c(F)cn2c(=O)c(C(=O)O)cc(C3CC3)c12,0.05,0.1,6.2,0.2,3.1,,,,,,,,,,,
Cc1c(N2CCCCC2)c(F)cn2c(=O)c(C(=O)O)cc(C3CC3)c12,0.05,0.39,0.78,3.1,3.1,0.2,3.1,> 100,,,,,,,,
Cc1c(N2C[C@@H]3OCC[C@]3(CN)C2)c(F)cn2c(=O)c(C(=O)O)cc(C3CC3)c12,0.005,0.05,0.78,0.2,3.1,,0.39,6.2,,,,,,,,
Cc1c(N2CCC(O)C2)c(F)cn2c(=O)c(C(=O)O)cc(C3CC3)c12 (stereo unspecified),0.005,0.05,0.2,0.2,0.1,,,,,,,,,,,
Cc1c(N2CCC(CNCCF)C2)c(F)cn2c(=O)c(C(=O)O)cc(C3CC3)c12 (stereo unspecified),0.002,0.02,0.1,0.2,3.1,0.002,0.78,12.5,,,,,,,,
Cc1c(N2CC[C@@H](N)C2)c(F)cn2c(=O)c(C(=O)O)cc(C3CC3)c12,0.02,0.05,1.56,0.05,0.78,,,,,,,,,,,

# Next, values leading:
"MIC [1, 9] [µg/mL]","MIC [2, 10] [µg/mL]","MIC [3, 11] [µg/mL]","MIC [4, 12] [µg/mL]","MIC [5, 13] [µg/mL]","MIC [6, 14] [µg/mL]","MIC [7, 15] [µg/mL]","MIC [8, 16] [µg/mL]",MIC [1] [µg/mL],MIC [2] [µg/mL],MIC [3] [µg/mL],MIC [6] [µg/mL],MIC [4] [µg/mL],MIC [5] [µg/mL],MIC [7] [µg/mL],MIC [8] [µg/mL],Compound
0.05,0.2,6.2,0.39,3.1,,0.78,6.2,,,,,,,,,Cc1c(N2CC[C@@H]3CCNC[C@@H]32)c(F)cn2c(=O)c(C(=O)O)cc(C3CC3)c12
0.02,0.39,0.78,1.56,3.1,0.39,3.1,> 100,,,,,,,,,Cc1c(N2CC[C@H](NCC(F)(F)F)C2)c(F)cn2c(=O)c(C(=O)O)cc(C3CC3)c12
0.02,0.1,1.56,0.05,1.56,0.05,0.2,,,,,,,,,,CN[C@H]1CCN(c2c(F)cn3c(=O)c(C(=O)O)cc(C4CC4)c3c2C)C1
0.02,0.2,0.39,0.39,6.2,0.1,1.56,25,,,,,,,,,Cc1c(N2CCC(CN)(C(F)(F)F)C2)c(F)cn2c(=O)c(C(=O)O)cc(C3CC3)c12 (stereo unspecified)
0.05,0.2,6.2,0.2,0.39,0.05,0.39,6.2,,,,,,,,,Cc1c(N2C[C@H]3CCNC[C@@H]3C2)c(F)cn2c(=O)c(C(=O)O)cc(C3CC3)c12
,,,,,,,,0.05,0.2,1.56,0.1,0.2,1.56,0.78,,Cc1c(N2CC[C@H](C)[C@H](N)C2)c(F)cn2c(=O)c(C(=O)O)cc(C3CC3)c12 (stereo in doubt)
,,,,,,,,0.005,0.05,0.39,0.02,0.1,,,12.5,Cc1c(N2C[C@@H](N)[C@@H](C3CC3)C2)c(F)cn2c(=O)c(C(=O)O)cc(C3CC3)c12 (stereo in doubt)
